Experimental data published in ChEMBL document CHEMBL1123282, “Antiinflammatory activity of substituted 6-hydroxypyrimido[2,1-f]purine-2,4,8(1H,3H,9H)-triones. Atypical nonsteroidal antiinflammatory agents” (J Med Chem, 1986).

How the values were obtained:
[1] = system: Rattus norvegicus; experiment: Compound was tested in vivo for antiinflammatory activity against chronic adjuvant arthritic rat by therapeutic inhibition 1 degree paw after peroral administration of 18 mg/kg of dose; format: functional; conditions: route oral
[2] = system: Rattus norvegicus; experiment: Compound was tested in vivo for antiinflammatory activity against chronic adjuvant arthritic rat by therapeutic inhibition 2 degree paw after peroral administration of 30 mg/kg of dose; format: functional; conditions: route oral
[3] = system: Rattus norvegicus; experiment: Compound was tested for intestinal ulcerogenic effect in rats, activity expressed as ulcer incidence at a dose of 10 mg/kg; format: functional
Procedure, shortened: (§1)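 Normal fed rats were gavaged once daily for three consecutive days at 10–300 mg/kg and killed 24 h after the last dose. Intestines were examined for ulcers, recording incidence per group of 8 and a lesion score (±SE).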

[4] = system: Rattus norvegicus; experiment: Compound was tested in vivo against chronic adjuvant arthritic rat by prophylactic inhibition 1 degree paw. Relative potency with respect to (8-Benzyl-5-hydroxy-1,3-dimethyl-6-propyl-1H,8H-1,3,4b,8,9-pentaaza-fluorene-2,4,7-trione); format: functional
[5] = system: Rattus norvegicus; experiment: Compound was tested in vivo for antiinflammatory activity against chronic adjuvant arthritic rat by therapeutic inhibition 1 degree paw after peroral administration of 30 mg/kg of dose; format: functional; conditions: route oral
[6] = system: Rattus norvegicus; experiment: Compound was tested for intestinal ulcerogenic effect in rats, activity expressed as ulcer incidence at a dose of 300 mg/kg; format: functional; procedure, shortened: as §1
[7] = system: Rattus norvegicus; experiment: Antiinflammatory activity against collagen II arthritis in rats, activity% inhibition in injected paw edema; format: functional; design: concentration or dose not given beside the values
Procedure, shortened: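 Rats immunised with bovine articular-cartilage type II collagen (dissolved in 0.01 M AcOH for 24 h at 4 °C, dialysed against saline) mixed in equal volume with incomplete Freund's adjuvant. Paws were examined weekly for 7 weeks. An animal counted as arthritic at Δ paw volume ≥8.0 (injected paw) or ≥4.0 (noninjected paw). Bone lesions were scored on lateral-projection foot radiographs. 16 rats/group.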

[8] = system: Rattus norvegicus; experiment: Compound was tested in vivo for antiinflammatory activity against chronic adjuvant arthritic rat by prophylactic inhibition 1 degree paw after peroral administration of 36 mg/kg of dose; conditions: po
[9] = system: Rattus norvegicus; experiment: Compound was tested for intestinal ulcerogenic effect in rats at a dose of 300 mg/kg; format: functional; procedure, shortened: as §1
[10] = system: Rattus norvegicus; experiment: Compound was tested in vivo for antiinflammatory activity against chronic adjuvant arthritic rat by therapeutic inhibition 2 degree paw after peroral administration of 3.3 mg/kg of dose; format: functional; conditions: route oral
[11] = system: Rattus norvegicus; experiment: Compound was tested for intestinal Ulcerogenic effect in rats at a dose of 30 mg/kg; format: functional; procedure, shortened: as §1
[12] = molecular target: T1, Cyclooxygenase (Rattus norvegicus, UniProt P35355+Q63921); experiment: In vitro inhibitory activity against Prostaglandin G/H synthase in rat neutrophils
T1 sequence (P35355 whole entry): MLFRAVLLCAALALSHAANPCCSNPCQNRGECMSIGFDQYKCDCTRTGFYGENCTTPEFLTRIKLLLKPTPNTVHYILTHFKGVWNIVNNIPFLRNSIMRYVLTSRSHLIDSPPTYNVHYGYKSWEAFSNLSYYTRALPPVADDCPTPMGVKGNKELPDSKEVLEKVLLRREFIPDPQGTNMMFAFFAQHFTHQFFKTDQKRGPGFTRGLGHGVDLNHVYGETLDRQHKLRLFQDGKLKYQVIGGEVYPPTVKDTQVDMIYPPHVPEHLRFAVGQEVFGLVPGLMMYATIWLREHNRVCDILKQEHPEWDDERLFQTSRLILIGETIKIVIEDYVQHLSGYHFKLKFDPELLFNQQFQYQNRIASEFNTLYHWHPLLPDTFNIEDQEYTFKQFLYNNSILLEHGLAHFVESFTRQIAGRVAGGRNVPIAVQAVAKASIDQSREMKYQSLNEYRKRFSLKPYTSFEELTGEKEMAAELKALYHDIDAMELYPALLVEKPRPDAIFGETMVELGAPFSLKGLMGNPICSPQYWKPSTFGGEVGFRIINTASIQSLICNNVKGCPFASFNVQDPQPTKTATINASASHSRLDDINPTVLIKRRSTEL
T1 sequence (Q63921 whole entry): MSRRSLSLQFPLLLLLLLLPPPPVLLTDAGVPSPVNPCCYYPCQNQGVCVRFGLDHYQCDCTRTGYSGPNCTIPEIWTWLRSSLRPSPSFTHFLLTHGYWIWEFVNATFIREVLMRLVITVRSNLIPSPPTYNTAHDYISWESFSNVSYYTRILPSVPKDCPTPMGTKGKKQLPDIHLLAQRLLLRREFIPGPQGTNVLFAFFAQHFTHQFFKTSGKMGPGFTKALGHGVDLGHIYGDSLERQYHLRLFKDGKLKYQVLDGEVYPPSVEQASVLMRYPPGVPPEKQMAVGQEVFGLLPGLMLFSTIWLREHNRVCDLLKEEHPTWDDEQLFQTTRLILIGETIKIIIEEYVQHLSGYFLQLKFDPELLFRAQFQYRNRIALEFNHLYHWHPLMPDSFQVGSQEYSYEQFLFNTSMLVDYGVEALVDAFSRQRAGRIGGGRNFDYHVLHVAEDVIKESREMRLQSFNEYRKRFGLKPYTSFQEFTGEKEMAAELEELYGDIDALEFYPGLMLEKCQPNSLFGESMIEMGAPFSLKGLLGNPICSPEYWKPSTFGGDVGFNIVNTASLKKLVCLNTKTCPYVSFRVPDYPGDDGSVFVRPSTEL

[13] = system: Rattus norvegicus; experiment: Compound was tested for intestinal ulcerogenic effect in rats, activity expressed as lesion score at a dose of 30 mg/kg; format: functional; procedure, shortened: as §1
[14] = system: Rattus norvegicus; experiment: Compound was tested for gastric Ulcerogenic effect in rats, activity expressed as lesion length at a dose of 10 mg/kg
[15] = system: Rattus norvegicus; experiment: Compound was tested for intestinal Ulcerogenic effect in rats, activity expressed as lesion score at a dose of 30 mg/kg; format: functional; procedure, shortened: as §1
[16] = Plasma level data at a dose of 36 mg/kg, po after 0.5 hr; format: ADME, organism-based; design: dose 36 mg/kg, route oral; conditions: read-out: Plasma level
Procedure, shortened: (§2)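 Male Lewis rats get a single iv or oral dose of the sodium salt, suspended in 0.4% (w/v) methyl cellulose. Plasma drug levels are measured by HPLC at the timed points and given as mean ± SD, n = 3.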

[17] = system: Rattus norvegicus; experiment: Compound was tested for intestinal Ulcerogenic effect in rats at a dose of 100 mg/kg; format: functional; procedure, shortened: as §1
[18] = Plasma level data at a dose of 36 mg/kg, po after 0.25 hr; format: ADME, organism-based; design: dose 36 mg/kg, route oral; conditions: read-out: Plasma level; procedure, shortened: as §2
[19] = Plasma level data at a dose of 36 mg/kg, iv after 1 hr; format: ADME, organism-based; design: dose 36 mg/kg, route intravenous; conditions: read-out: Plasma level; procedure, shortened: as §2
[20] = Plasma level data at a dose of 36 mg/kg, iv after 0.25 hr; format: ADME, organism-based; design: dose 36 mg/kg, route intravenous; conditions: read-out: Plasma level; procedure, shortened: as §2
[21] = Plasma level data at a dose of 20 mg/kg, po after 1 hr; format: ADME, organism-based; design: dose 20 mg/kg, route oral; conditions: read-out: Plasma level; procedure, shortened: as §2
[22] = species: Rattus norvegicus; experiment: Delayed Type hypersensitivity (DTH) is measured by increase in ear thickness 24 hours after antigen injection into pinna; format: functional
[23] = Plasma level data at a dose of 20mg/kg, po after 6 hr; format: ADME, organism-based; conditions: read-out: Plasma level; procedure, shortened: as §2
[24] = system: Rattus norvegicus; experiment: Compound was tested in vivo for antiinflammatory activity against chronic adjuvant arthritic rat by therapeutic inhibition 1 degree paw after peroral administration of 1 mg/kg of dose; format: functional; conditions: route oral
[25] = system: Rattus norvegicus; experiment: Compound was tested in vivo for antiinflammatory activity against chronic adjuvant arthritic rat by therapeutic inhibition 1 degree paw after peroral administration of 3 mg/kg of dose; format: functional; conditions: route oral
[26] = Plasma level data at a dose of 20 mg/kg, po after 0.25 hr; format: ADME, organism-based; design: dose 20 mg/kg, route oral; conditions: read-out: Plasma level; procedure, shortened: as §2
[27] = Plasma level data at a dose of 20 mg/kg, iv after 2 hr; format: ADME, organism-based; design: dose 20 mg/kg, route intravenous; conditions: read-out: Plasma level; procedure, shortened: as §2

IC50 [12] | Structure (SMILES) | inhibition in vivo at 30 mg/kg [2] | inhibition in vivo at 30 mg/kg [5] | Inhibition [7] | inhibition in vivo at 36 mg/kg [8] | inhibition in vivo at 3.3 mg/kg [10] | Ulcer incidence [11] | Length [14] | Lesion score [15] | Ulcer incidence [17] | also measured
4.2 µM | CC(C)=CCc1c(O)n(Cc2ccc(F)cc2)c2nc3c(c(=O)n(C)c(=O)n3C)n2c1=O | 87% | 59% | 53.9% | 44% | 43% | 0 number/group | – | – | – | inhibition in vivo at 18 mg/kg [1]: 39%; Ulcer incidence [3]: 0 number/group; Relative potency [4]: 1.1; Ulcer incidence [6]: 2 number/group; Ulcer incidence [9]: 2 number/group; Lesion length [13]: 0 mm rat-1
– | CCCc1c(O)n(Cc2ccc(F)cc2)c2nc3c(c(=O)n(C)c(=O)n3C)n2c1=O | – | – | 38.2% | 60% | – | – | 0 mm rat-1 | 0 mm rat-1 | 0 number/group | concentration at 0.5 h [16]: 45100 ng/mL; concentration at 0.25 h [18]: 20000 ng/mL; concentration at 1 h [19]: 107 µg/mL; concentration at 0.25 h [20]: 140 µg/mL
2 µM | CC(C)=CCc1c(O)n(Cc2ccccc2)c2nc3c(c(=O)n(C)c(=O)n3C)n2c1=O | 83% | 63% | – | – | 42% | 0 number/group | 0 mm rat-1 | 0 mm rat-1 | 1 number/group | concentration at 1 h [21]: 17300 ng/mL; DTH [22]: 0.0582 mm; concentration at 6 h [23]: 37000 ng/mL; inhibition in vivo at 1 mg/kg [24]: 0%; inhibition in vivo at 3 mg/kg [25]: 22%; concentration at 0.25 h [26]: 2400 ng/mL; concentration at 2 h [27]: 53.8 µg/mL
